Reference: ChEMBL document CHEMBL3352136, “Vinylated linear P2 pyrimidinyloxyphenylglycine based inhibitors of the HCV NS3/4A protease and corresponding macrocycles” (Bioorg Med Chem, 2014)
pEC50, pKi: −log10 of the molar value. ≈ marks a conversion by molar mass, not a printed value.

Columns and labels:
[1] = target: Hepatitis C virus serine protease, NS3/NS4A (Hepatitis C virus, UniProt A3EZI9+D2K2A8); experiment: (§1) Inhibition of HCV genotype 1a NS3/4A protease using Ac-DED(Edans)EEAbu-psi[COO]ASK(Dabcyl)-NH2 as substrate by FRET assay; parameters: species or system Hepatitis C virus subtype 1a
Procedure, shortened: (§2)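 Full-length NS3/4A (protease–helicase/NTPase, genotype 1a) measured by FRET. Buffer: 50 mM HEPES pH 7.5, 10 mM DTT, 40% glycerol, 0.1% n-octyl-β-D-glucoside, 3.3% DMSO. Ki values derived.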

Hepatitis C virus [2] = experiment: Antiviral activity against HCV genotype 1b infected in human Huh-7 cells by firefly luciferase assay; format: functional, cell-based, Hepacivirus hominis
Procedure, shortened: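 Huh-7 cells carrying a subgenomic HCV genotype 1b replicon with firefly luciferase reporter; EC50 derived from luciferase signal.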

Hepatitis C virus [3] = experiment: Antiviral activity against HCV genotype 1a; format: functional, Hepacivirus hominis; details: subtype 1a
[4] = target: Hepatitis C virus serine protease, NS3/NS4A (Hepatitis C virus, UniProt A3EZI9+D2K2A8, R155K); experiment: Inhibition of HCV NS3/4A protease R155K mutant using Ac-DED(Edans)EEAbu-psi[COO]ASK(Dabcyl)-NH2 as substrate by FRET assay; parameters: species or system Hepacivirus hominis
Liver microsome [5] = experiment: (§3) Intrinsic clearance in human liver microsomes preincubated for 5 mins by LC/MS/MS analysis; format: ADME; details: microsomes, 5 min
Procedure, shortened: (§4)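 Compound at 1 µM preincubated 5 min at 37 °C with pooled human liver microsomes (0.5 mg/mL) in 0.1 M potassium phosphate pH 7.4. Reaction started with NADPH (1 mM final) and stopped at 0, 5, 15 and 40 min with ice-cold acetonitrile containing internal standard. LC/MS/MS read-out. ln(% remaining) regressed linearly on time; t1/2 and Clint derived assuming first-order kinetics. Dextromethorphan (3 µM) and midazolam (5 µM) served as CYP2D6/CYP3A4 controls.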

[6] = target: Hepatitis C virus serine protease, NS3/NS4A (Hepatitis C virus, UniProt A3EZI9+D2K2A8, A156T); experiment: Inhibition of HCV NS3/4A protease A156T mutant using Ac-DED(Edans)EEAbu-psi[COO]ASK(Dabcyl)-NH2 as substrate by FRET assay; parameters: species or system Hepacivirus hominis
Liver microsome [7] = experiment: (§5) Half life in human liver microsomes preincubated for 5 mins by LC/MS/MS analysis; format: ADME; details: microsomes; procedure, shortened: as §4
[8] = Apparent permeability from apical to basolateral side in human Caco2 cells; format: ADME, cell-based; details: Caco-2
Procedure, shortened: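 Caco-2 monolayers on polycarbonate filter inserts, cells kept in 90% air/10% CO2. Compound diluted from 10 mM DMSO stock to 10 µM (final DMSO 0.1%) in FASSIF pH 7.4 on apical donor side. Receiver is HBSS pH 7.4 with 1% (w/v) BSA. Run at 37 °C with 500 rpm stirring. Receiver sampled at 15, 30 and 60 min, donor sampled at 60 min for mass balance. Membrane integrity checked afterwards, LC/MS/MS read-out, at least triplicates.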

[9] = target: Hepatitis C virus serine protease, NS3/NS4A (Hepatitis C virus, UniProt A3EZI9+D2K2A8, D168V); experiment: Inhibition of HCV NS3/4A protease D168V mutant using Ac-DED(Edans)EEAbu-psi[COO]ASK(Dabcyl)-NH2 as substrate by FRET assay; parameters: species or system Hepacivirus hominis
[10] = as §3; format: ADME; details: liver microsomes, read-out: CLH; procedure, shortened: as §4
[11] = as §5; format: ADME; details: liver microsomes; procedure, shortened: as §4
[12] = Solubility of the compound in PBS after 2 hrs by LC-MS/MS analysis; format: physicochemical
Procedure, shortened: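 DMSO stock (10 mM) added to PBS to 1% final DMSO, rotated in glass vials 2 h at 37 °C. Centrifuged 10,000g for 30 min, then supernatant quantified by LC–MS/MS. Upper detection limit 100 µM.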

[13] = target: Hepatitis C virus serine protease, NS3/NS4A (Hepatitis C virus, UniProt D2K2A8+A3EZI9); experiment: as §1; parameters: species or system Hepatitis C virus subtype 1a; procedure, shortened: as §2

## CC(C)(C)OC(=O)N[C@H](C(=O)N[C@@H]1C(=O)Nc2ccccc2C(=O)NS(=O)(=O)CCC/C=C/c2cc(nc(-c3ccccc3)n2)Oc2ccc1cc2)C(C)(C)C
[1]
  pKi: 6.18

## COc1cc(Oc2ccc3cc2/C=C/CCS(=O)(=O)NC(=O)c2ccccc2NC(=O)[C@H]3NC(=O)OC(C)(C)C)nc(-c2ccccc2)n1
[1]
  pKi: 5.89

## COc1cc(Oc2ccc3cc2/C=C/CCS(=O)(=O)NC(=O)c2ccccc2NC(=O)[C@H]3NC(=O)[C@@H](NC(=O)OC(C)(C)C)C(C)(C)C)nc(-c2ccccc2)n1
[1]
  pKi: 6.20

## COc1cc(Oc2ccc(C3NC(=O)[C@H](NC(=O)OC(C)(C)C)CCCCC/C=C/CCS(=O)(=O)NC(=O)c4ccccc4NC3=O)cc2)nc(-c2ccccc2)n1 (some centres undefined)
[1]
  pKi: 6.66

## COc1cc(Oc2ccc(C3NC(=O)[C@H](NC(=O)OC(C)(C)C)CCCCCCCCCS(=O)(=O)NC(=O)c4ccccc4NC3=O)cc2)nc(-c2ccccc2)n1 (some centres undefined)
[1]
  pKi: 6.89

## C=CCCCS(=O)(=O)NC(=O)c1ccccc1NC(=O)[C@H]1NC(=O)[C@H](C(C)(C)C)NC(=O)OCC/C=C/c2cc(nc(-c3ccccc3)n2)Oc2ccc1cc2
[1]
  pKi: 6.41

## C=CCCCS(=O)(=O)NC(=O)[C@H](CCC)NC(=O)[C@H]1NC(=O)[C@H](C(C)(C)C)NC(=O)OCC/C=C/c2cc(nc(-c3ccccc3)n2)Oc2ccc1cc2
[1]
  pKi: 5.80

## C=CCCCS(=O)(=O)NC(=O)c1ccccc1NC(=O)[C@@H](NC(=O)[C@@H](NC(=O)OC(C)(C)C)C(C)(C)C)c1ccc(Oc2cc(-c3ccccc3)nc3cc(OC)ccc23)c(C=C)c1
Hepatitis C virus [2]
  pEC50: 5.27

## C=CCCCS(=O)(=O)NC(=O)c1ccccc1NC(=O)[C@H](NC(=O)[C@@H](NC(=O)OC(C)(C)C)C(C)(C)C)c1ccc(Oc2cc(-c3ccccc3)nc3cc(OC)ccc23)c(C=C)c1
Hepatitis C virus [2]
  pEC50: 5.27

## CC[C@@H]1C[C@]1(NC(=O)[C@@H]1C[C@@H]2CN1C(=O)[C@H](C(C)(C)C)NC(=O)OCC(C)(C)CCCCc1cccc3c1CN(C3)C(=O)O2)C(=O)NS(=O)(=O)C1CC1
Hepatitis C virus [3]
  pEC50: 8.30
[1]
  pKi: 10.30

## COc1ccc2c(O[C@@H]3C[C@H]4C(=O)N[C@]5(C(=O)NS(=O)(=O)C6CC6)C[C@H]5/C=C\CCCCN(C)C(=O)[C@@H]4C3)cc(-c3nc(C(C)C)cs3)nc2c1C
Hepatitis C virus [3]
  pEC50: 8.11
[1]
  pKi: 9.44

## COc1cc(Oc2ccc(C3NC(=O)[C@H](NC(=O)OC(C)(C)C)CCCCC/C=C/CCCS(=O)(=O)NC(=O)c4ccccc4NC3=O)cc2)nc(-c2ccccc2)n1 (single isomer, unassigned; diastereomer 2)
[4]
  pKi: 6.66
Liver microsome [5]
  microsomal intrinsic clearance: 137 µL/min/mg
[6]
  pKi: 6.80
Hepatitis C virus [2]
  pEC50: 4.82
Liver microsome [7]
  t1/2: 10 min
[8]
  Papp: 0.15 ×10⁻⁶ cm/s
[9]
  pKi: 6.22
[1]
  pKi: 7.10

## COc1cc(Oc2ccc(C3NC(=O)[C@H](NC(=O)OC(C)(C)C)CCCCCCCCCCS(=O)(=O)NC(=O)c4ccccc4NC3=O)cc2)nc(-c2ccccc2)n1 (single isomer, unassigned; diastereomer 2)
[1]
  pKi: 6.96

## COc1cc(Oc2ccc(C3NC(=O)[C@H](NC(=O)OC(C)(C)C)CCCCC/C=C/CCCS(=O)(=O)NC(=O)c4ccccc4NC3=O)cc2)nc(-c2ccccc2)n1 (stereo in doubt; 29L)
[10]
  microsomal CLint: 87 µL/min/mg
[11]
  half-life: 16 min
[8]
  Papp: 0.35 ×10⁻⁶ cm/s
[12]
  solubility at 2 h: 51 µM (≈ 42.2 µg/mL)
[1]
  pKi: 6.96

## COc1cc(Oc2ccc(C3NC(=O)[C@H](NC(=O)OC(C)(C)C)CCCCCCCCCCS(=O)(=O)NC(=O)c4ccccc4NC3=O)cc2)nc(-c2ccccc2)n1 (stereo in doubt; 31L)
[13]
  pKi: 6.96

## CC(C)(C)NC(=O)N[C@H](C(=O)N1C[C@H]2[C@@H]([C@H]1C(=O)NC(CC1CCC1)C(=O)C(N)=O)C2(C)C)C(C)(C)C (some centres undefined) [BOCEPREVIR]
[1]
  pKi: 7.85
